What is called IC50 is the concentration that gives 50% inhibition.

Drawing on ChEMBL document CHEMBL1146097, “Catalytic site prediction and virtual screening of cytochrome P450 2D6 substrates by consideration of water and rescoring in automated docking” (J Med Chem, 2006), this text covers IC50 for 17 molecules.

Each structure is given as a SMILES string.

In the experiment the target is Cytochrome P450 2D6 (Homo sapiens, UniProt P10635). Description: Inhibition of human CYP2D6 expressed in Escherichia coli JM109. It is filed as ADME. In a few lines: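 IC50 from inhibition of CYP2D6-catalysed MAMC O-demethylation; values are means of at least three independent experiments ± standard deviation.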
Sequence of Cytochrome P450 2D6 (P10635 whole entry): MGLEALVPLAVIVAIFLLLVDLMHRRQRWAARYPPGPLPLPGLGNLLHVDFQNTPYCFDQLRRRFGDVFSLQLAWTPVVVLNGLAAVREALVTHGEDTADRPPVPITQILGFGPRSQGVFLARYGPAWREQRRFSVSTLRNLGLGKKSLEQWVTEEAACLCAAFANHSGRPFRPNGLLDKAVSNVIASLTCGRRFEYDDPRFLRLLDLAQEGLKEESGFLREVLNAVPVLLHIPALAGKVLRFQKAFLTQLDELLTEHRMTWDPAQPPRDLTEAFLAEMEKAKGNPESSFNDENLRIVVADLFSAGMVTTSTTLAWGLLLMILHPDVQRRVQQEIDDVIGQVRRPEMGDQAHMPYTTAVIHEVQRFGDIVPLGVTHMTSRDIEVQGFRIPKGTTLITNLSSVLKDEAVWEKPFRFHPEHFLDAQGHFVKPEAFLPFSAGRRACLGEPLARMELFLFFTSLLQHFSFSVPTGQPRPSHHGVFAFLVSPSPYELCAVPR
`CCc1ccccc1C1(Br)C(=O)c2ccccc2C1=O` displayed a half-inhibitory concentration (IC50) of 83 µM.

On to `Cc1ccc2c(c1)C(n1cccc1)c1cccnc1CC2` (configuration not stated), for which half-maximal inhibition (IC50) required 40 µM. This IC50 is about 2.1-fold lower than that of the molecule before.

As for `CC(Cc1ccccc1)NC1CC2c3ccccc3CCc3cccc1c32` (configuration not stated), the IC50 was determined as 0.15 µM.

Molecule `O=C1c2ccccc2C(O)C1C1c2ccccc2C=Cc2ccccc21` (configuration not stated) registered a 50% inhibitory concentration (IC50) of 60 µM.

The molecule `Nc1ccccc1-c1nc(N)c2ccccc2n1` yielded a concentration for half-maximal inhibition (IC50) of 169 µM. Against the preceding molecule, the IC50 is about 2.8-fold higher.

As for `Oc1ccccc1/C=N/c1ccccc1` [2-((PHENYLIMINO)METHYL)PHENOL], the IC50 is above 1000 µM.

Molecule `COc1ccc2c(c1)[C@]13CCCC[C@@H]1[C@H](C2)N(C)CC3` [DEXTROMETHORPHAN] yielded an IC50 of 3.4 µM. In other words, the single-digit micromolar range.

As to `Fc1ccc(C(OCCN2CCC(CCCc3ccccc3)CC2)c2ccc(F)cc2)cc1`, half-maximal inhibition (IC50) required 1.21 µM.

`CCC(=O)O/N=C1\c2ccccc2CCc2ncccc21`: the IC50 was above 400 µM.

The molecule `c1ccc(CCNCCC2c3ccccc3Sc3ccccc32)cc1` yielded an IC50 of 0.26 µM.

For the molecule `CCCCCCCCCCCc1cccn1C1c2ccccc2CCc2ccccc21`, the IC50 is 5.8 µM.

The molecule `Cn1ccnc1C(O)C=C(c1ccccc1)c1ccccc1` (configuration not stated) yielded an IC50 of 15 µM.

Molecule `CN(C)CCC1(O)c2ccccc2CCc2ccc3ccccc3c21` (configuration not stated) gave an IC50 of 0.06 µM.

As to `CC1C2C=C(C=C3c4ccccc4CCc4ccccc43)CC1CC2` (configuration not stated), half-maximal inhibition (IC50) required 0.21 µM.

With `CCC(c1ccccc1)c1c(O)c2ccccc2oc1=O` (configuration not stated) [PHENPROCOUMON], the midpoint of inhibition, the IC50, lay at 528 µM.

As for `C[N+]1(C)C2CCC1CC(OC1c3ccccc3C=Cc3ccccc31)C2` (configuration not stated), the IC50 is 60 µM. This IC50 lies about 8.8-fold lower than the previous one.

`C(=C1c2ccccc2CCc2ccccc21)c1ccccc1` had an IC50 above 200 µM.
